Laboratory results taken from ChEMBL document CHEMBL4414643, “Pharmacokinetics of Phytocannabinoid Acids and Anticonvulsant Effect of Cannabidiolic Acid in a Mouse Model of Dravet Syndrome” (J Nat Prod, 2019).
Active and inactive are the calls of the source.

Experiments:
[1] = Cmax in anesthetized C57BL/6J mouse brain at 10 mg/kg, ip administered as single dose measured upto 240 mins in presence of vegetable oil by LC-MS/MS analysis; type: ADME, organism-based; parameters: dose 10 mg/kg, route intraperitoneal; settings: in vivo, 4 h
Summary of the method: (§1)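 Male and female mice (C57BL/6J or C57BL/6J x 129 F1), postnatal days 21-28, single i.p. injection at 10 mL/kg in vegetable oil or ethanol–Tween 80–saline (1:1:18). Blood taken by cardiac puncture under isoflurane at time points 15–240 min. Plasma and PBS brain homogenate extracted with ice-cold acetonitrile, diazepam internal standard, quantified by LC-MS/MS. Mean concentrations per time point (n = 3-5); noncompartmental analysis.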

[2] = Drug metabolism in brain of anesthetized C57BL/6J mouse at 10 mg/kg, ip by LC-MS/MS analysis; type: ADME, organism-based; settings: in vivo
Summary of the method: (§2)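 Mice aged 21-28 days postnatal received one i.p. dose (10 mL/kg), and plasma and brain were sampled at 15–240 min. Decarboxylated neutral cannabinoids were measured by LC-MS/MS against known standards, alongside the parent acid.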

[3] = Ratio of drug level in anesthetized C57BL/6J mouse brain to plasma at 5 mg/kg, ip administered as single dose measured upto 240 mins in presence of tween-80 by LC-MS/MS analysis; type: ADME, organism-based; settings: read-out: BPR
[4] = Cmax in anesthetized C57BL/6J mouse plasma at 10 mg/kg, ip administered as single dose measured upto 240 mins in presence of vegetable oil by LC-MS/MS analysis; type: ADME, organism-based; parameters: dose 10 mg/kg, route intraperitoneal; summary of the method: as §1
[5] = Partition coefficient, log P of compound; type: physicochemical; settings: octanol/water
[6] = Tmax in anesthetized C57BL/6J mouse plasma at 10 mg/kg, ip administered as single dose measured upto 240 mins in presence of vegetable oil by LC-MS/MS analysis; type: ADME, organism-based; summary of the method: as §1
[7] = Drug uptake in plasma of anesthetized C57BL/6J mouse at 10 mg/kg, ip by LC-MS/MS analysis; type: ADME, organism-based; settings: in vivo; summary of the method: as §2
[8] = Half life in anesthetized C57BL/6J mouse brain at 10 mg/kg, ip administered as single dose measured upto 240 mins in presence of tween-80 by LC-MS/MS analysis; type: ADME, organism-based; summary of the method: as §1
[9] = Half life in anesthetized C57BL/6J mouse brain at 10 mg/kg, ip administered as single dose measured upto 240 mins by LC-MS/MS analysis; type: ADME, organism-based; summary of the method: as §1
[10] = Tmax in anesthetized C57BL/6J mouse plasma at 10 mg/kg, ip administered as single dose measured upto 240 mins by LC-MS/MS analysis; type: ADME, organism-based; summary of the method: as §1
[11] = Cmax in anesthetized C57BL/6J mouse brain at 10 mg/kg, ip administered as single dose measured upto 240 mins in presence of tween-80 by LC-MS/MS analysis; type: ADME, organism-based; parameters: dose 10 mg/kg, route intraperitoneal; settings: in vivo, 4 h; summary of the method: as §1
[12] = Tmax in anesthetized C57BL/6J mouse brain at 10 mg/kg, ip administered as single dose measured upto 240 mins by LC-MS/MS analysis; type: ADME, organism-based; summary of the method: as §1
[13] = Tmax in anesthetized C57BL/6J mouse brain at 10 mg/kg, ip administered as single dose measured upto 240 mins in presence of tween-80 by LC-MS/MS analysis; type: ADME, organism-based; summary of the method: as §1
[14] = Cmax in anesthetized C57BL/6J mouse plasma at 10 mg/kg, ip administered as single dose measured upto 240 mins by LC-MS/MS analysis; type: ADME, organism-based; parameters: dose 10 mg/kg, route intraperitoneal; summary of the method: as §1
[15] = Cmax in anesthetized C57BL/6J mouse plasma at 10 mg/kg, ip administered as single dose measured upto 240 mins in presence of tween-80 by LC-MS/MS analysis; type: ADME, organism-based; parameters: dose 10 mg/kg, route intraperitoneal; summary of the method: as §1
[16] = Cmax in anesthetized C57BL/6J mouse brain at 10 mg/kg, ip administered as single dose measured upto 240 mins by LC-MS/MS analysis; type: ADME, organism-based; parameters: dose 10 mg/kg, route intraperitoneal; settings: in vivo, 4 h; summary of the method: as §1
[17] = Half life in anesthetized C57BL/6J mouse plasma at 10 mg/kg, ip administered as single dose measured upto 240 mins in presence of tween-80 by LC-MS/MS analysis; type: ADME, organism-based; summary of the method: as §1
[18] = Tmax in anesthetized C57BL/6J mouse plasma at 10 mg/kg, ip administered as single dose measured upto 240 mins in presence of tween-80 by LC-MS/MS analysis; type: ADME, organism-based; summary of the method: as §1
Mus musculus [19] = assay: Anticonvulsant activity against hyperthermia-induced seizure in Scn1aRX/+ mouse model of Dravet syndrome assessed as increase in generalized tonic-clonic seizure temperature threshold at 10 to 30 mg/kg, ip administered as single dose measured by RET-3 rectal probe; type: functional, organism-based
[20] = AUC in anesthetized C57BL/6J mouse brain at 10 mg/kg, ip administered as single dose measured upto 240 mins in presence of vegetable oil by LC-MS/MS analysis; type: ADME, organism-based; parameters: dose 10 mg/kg, time < 4 hr, route intraperitoneal; settings: in vivo, 4 h; summary of the method: as §1
[21] = Half life in anesthetized C57BL/6J mouse brain at 10 mg/kg, ip administered as single dose measured upto 240 mins in presence of vegetable oil by LC-MS/MS analysis; type: ADME, organism-based; summary of the method: as §1
[22] = Half life in anesthetized C57BL/6J mouse plasma at 10 mg/kg, ip administered as single dose measured upto 240 mins in presence of vegetable oil by LC-MS/MS analysis; type: ADME, organism-based; summary of the method: as §1
[23] = AUC in anesthetized C57BL/6J mouse brain at 10 mg/kg, ip administered as single dose measured upto 240 mins by LC-MS/MS analysis; type: ADME, organism-based; parameters: dose 10 mg/kg, time < 4 hr, route intraperitoneal; settings: in vivo, 4 h; summary of the method: as §1
[24] = AUC in anesthetized C57BL/6J mouse plasma at 10 mg/kg, ip administered as single dose measured upto 240 mins by LC-MS/MS analysis; type: ADME, organism-based; parameters: time < 4 hr, dose 10 mg/kg, route intraperitoneal; summary of the method: as §1
[25] = AUC in anesthetized C57BL/6J mouse plasma at 10 mg/kg, ip administered as single dose measured upto 240 mins in presence of vegetable oil by LC-MS/MS analysis; type: ADME, organism-based; parameters: time < 4 hr, dose 10 mg/kg, route intraperitoneal; summary of the method: as §1
[26] = AUC in anesthetized C57BL/6J mouse plasma at 10 mg/kg, ip administered as single dose measured upto 240 mins in presence of tween-80 by LC-MS/MS analysis; type: ADME, organism-based; parameters: dose 10 mg/kg, time < 4 hr, route intraperitoneal; summary of the method: as §1
[27] = Ratio of drug level in anesthetized C57BL/6J mouse brain to plasma at 5 mg/kg, ip administered as single dose measured upto 240 mins in presence of vegetable oil by LC-MS/MS analysis; type: ADME, organism-based; settings: read-out: BPR
[28] = Tmax in anesthetized C57BL/6J mouse brain at 10 mg/kg, ip administered as single dose measured upto 240 mins in presence of vegetable oil by LC-MS/MS analysis; type: ADME, organism-based; summary of the method: as §1
[29] = Half life in anesthetized C57BL/6J mouse plasma at 10 mg/kg, ip administered as single dose measured upto 240 mins by LC-MS/MS analysis; type: ADME, organism-based; summary of the method: as §1
[30] = Dissociation constant, pKa of compound; type: physicochemical
[31] = AUC in anesthetized C57BL/6J mouse brain at 10 mg/kg, ip administered as single dose measured upto 240 mins in presence of tween-80 by LC-MS/MS analysis; type: ADME, organism-based; parameters: dose 10 mg/kg, time < 4 hr, route intraperitoneal; settings: in vivo, 4 h; summary of the method: as §1
[32] = Ratio of drug level in anesthetized C57BL/6J mouse brain to plasma at 10 mg/kg, ip administered as single dose measured upto 240 mins by LC-MS/MS analysis; type: ADME, organism-based; settings: read-out: BPR; summary of the method: as §1
Mus musculus [33] = assay: Anticonvulsant activity against hyperthermia-induced seizure in ip administered Scn1aRX/+ mouse model of Dravet syndrome assessed as effective dose causing increase in generalized tonic-clonic seizure temperature threshold measured by RET-3 rectal probe; type: functional
[34] = Drug metabolism in brain of anesthetized C57BL/6J mouse assessed as decrease in decarboxylation of parent compound at 10 mg/kg, ip by LC-MS/MS analysis; type: ADME, organism-based; settings: in vivo; summary of the method: as §2
[35] = Drug metabolism in plasma of anesthetized C57BL/6J mouse assessed as decrease in decarboxylation of parent compound at 10 mg/kg, ip by LC-MS/MS analysis; type: ADME, organism-based; settings: in vivo; summary of the method: as §2
[36] = Drug uptake in plasma of anesthetized C57BL/6J mouse assessed as purity of compound at 10 mg/kg, ip by LC-MS/MS analysis; type: ADME, organism-based; settings: in vivo; summary of the method: as §2

C=C(C)[C@@H]1CCC(C)=C[C@H]1c1c(O)cc(CCCCC)c(C(=O)O)c1O [CANNABIDIOLIC ACID]
Cmax [1]: 2 ng/mg | Drug metabolism [2]: Metabolite_Notdetected | Kp at 4 h [3]: 1.9 | Cmax [4]: 29600 ng/mL | logP [5]: 6.63 | Tmax [6]: 30 min | Drug uptake [7]: 0.5% | half-life [8]: 67 min | half-life [9]: 41 min | Tmax [10]: 30 min | Cmax [11]: 13.2 ng/mg | Tmax [12]: 45 min | Tmax [13]: 30 min | Cmax [14]: 29600 ng/mL | Cmax [15]: 17600 ng/mL | Cmax [16]: 2 ng/mg | half-life [17]: 55 min | Tmax [18]: 15 min | Activity (Mus musculus [19]): Active | AUC [20]: 183 ng·min/g | half-life [21]: 41 min | half-life [22]: 92 min | AUC [23]: 183 µg·min/g | AUC at 4 h [24]: 78300 ng·h/mL | AUC at 4 h [25]: 78300 ng·h/mL | AUC at 4 h [26]: 9970 ng·h/mL | Kp at 4 h [27]: 0.04 | Tmax [28]: 45 min | half-life [29]: 92 min | pKa [30]: 2.91 | AUC [31]: 1142 ng·min/g | Kp at 4 h [32]: 0.04

C=C(C)[C@@H]1CCC(C)=C[C@H]1c1c(O)cc(CCCCC)cc1O [CANNABIDIOL]
ED (Mus musculus [33]): 100 mg/kg

CCCCCc1cc(O)c(C/C=C(\C)CCC=C(C)C)c(O)c1C(=O)O [CANNABIGEROLIC ACID]
Drug metabolism [34]: Metabolite_Notdetected | Drug metabolism [35]: Metabolite_Notdetected | logP [5]: 7.35 | half-life [9]: 31 min | Tmax [10]: 45 min | Tmax [12]: 30 min | Cmax [14]: 63500 ng/mL | Cmax [16]: 2.3 ng/mg | AUC [23]: 94 µg·min/g | AUC at 4 h [24]: 99300 ng·h/mL | half-life [29]: 62 min | pKa [30]: 2.92 | Kp at 4 h [32]: 0.02

CCCCCc1cc2c(c(O)c1C(=O)O)[C@@H]1C=C(C)CC[C@H]1C(C)(C)O2 [DELTA9-TETRAHYDROCANNABINOLIC ACID A]
Cmax ([1]; BLD = below limit of detection): Bld | Drug metabolism [2]: Metabolite_Notdetected | Cmax [4]: 2800 ng/mL | logP [5]: 6.25 | Tmax [6]: 15 min | Drug uptake [7]: 1% | Tmax [10]: 15 min | Cmax ([11]; BLD = below limit of detection): Bld | Cmax [14]: 2800 ng/mL | Cmax [15]: 6900 ng/mL | Cmax ([16]; BLD = below limit of detection): Bld | half-life [17]: 33 min | Tmax [18]: 15 min | half-life [22]: 67 min | AUC at 4 h [24]: 5030 ng·h/mL | AUC at 4 h [25]: 5030 ng·h/mL | AUC at 4 h [26]: 5630 ng·h/mL | half-life [29]: 67 min | pKa [30]: 2.89 | Drug uptake [36]: 95%
